This note sets out measurements from ChEMBL document CHEMBL3875221, “New N- and O-arylpiperazinylalkyl pyrimidines and 2-methylquinazolines derivatives as 5-HT7 and 5-HT1A receptor ligands: Synthesis, structure-activity relationships, and molecular modeling studies” (Bioorg Med Chem, 2017).

The target in experiment [1] is T1, 5-hydroxytryptamine receptor 1A (Homo sapiens, UniProt P08908).
T1 sequence (P08908 whole entry): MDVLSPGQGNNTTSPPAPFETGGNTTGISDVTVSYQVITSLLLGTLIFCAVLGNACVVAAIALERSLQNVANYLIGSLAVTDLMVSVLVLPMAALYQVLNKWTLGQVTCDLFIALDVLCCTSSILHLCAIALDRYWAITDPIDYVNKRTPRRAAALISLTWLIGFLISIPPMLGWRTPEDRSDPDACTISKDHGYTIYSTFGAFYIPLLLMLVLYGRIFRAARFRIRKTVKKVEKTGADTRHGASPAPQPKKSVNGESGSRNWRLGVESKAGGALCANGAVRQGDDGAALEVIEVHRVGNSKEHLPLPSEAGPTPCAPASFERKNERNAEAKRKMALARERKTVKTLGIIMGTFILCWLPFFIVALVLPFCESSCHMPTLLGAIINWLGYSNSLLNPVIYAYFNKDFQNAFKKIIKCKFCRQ
Briefly: Displacement of [3H]-8-OH-DPAT from recombinant human 5-HT1A receptor expressed in CHOK1 cell membranes after 1 hr by liquid scintillation counting method. More on the design: species or system CHO-K1.

The target in experiment [2] is T2, 5-hydroxytryptamine receptor 7 (Homo sapiens, UniProt P34969). Kind of experiment: Displacement of [3H]-5-HT from recombinant human 5-HT7A receptor expressed in CHOK1 cell membranes after 40 mins by liquid scintillation counting method. Also noted: species or system CHO-K1. The method in brief: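 Membranes (15 µg protein/sample) in 50 mM Tris-HCl pH 7.4 with 4 mM MgCl2, incubated 40 min at 27 °C with [3H]-5-HT (5 nM final). Nonspecific binding with 10 µM serotonin. Stopped by vacuum filtration on PEI-soaked GF/C filters, ice-cold Tris washes.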

The target of experiment [3] is T2, 5-hydroxytryptamine receptor 7. Briefly: Antagonist activity at recombinant human 5-HT7 receptor expressed in HEK293 cells assessed as inhibition of 5-CT-induced increase in cAMP level at 10^-6M after 30 mins by TR-FRET assay relative to control. The experiment is classed as functional, cell-based. The method in brief:
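Stably transfected HEK293 cells in stimulation buffer (HBSS, 5 mM HEPES, 0.5 mM IBMX, 0.1% BSA) exposed to 10 nM 5-CT with test ligand for 30 min at room temperature. Lysis with Eu-cAMP/ULight-anti-cAMP, 1 h, then TR-FRET readout of cAMP.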

In experiment [4] the target is T3, 5-hydroxytryptamine receptor 1A (Homo sapiens) (UniProt P08908).
T3 sequence (whole entry): T1 sequence (P08908 whole entry)
Briefly: Antagonist activity at recombinant human 5-HT1A receptor expressed in HEK293 cells assessed as inhibition of 8-OH-DPAT-induced decrease in cAMP level at 10^-6M after 30 mins in presence of forskolin by TR-FRET assay relative to control. The experiment is classed as functional, cell-based. The method in brief:
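Stable HEK293 cells grown in DMEM with 10% dialysed FBS and G418, resuspended in HBSS/HEPES buffer with 0.5 mM IBMX and 0.1% BSA. Stimulated with 1 µM forskolin plus 1 µM (R)-(+)-8-OH-DPAT alongside test ligand, 30 min at room temperature. cAMP by LANCE Ultra TR-FRET after lysis, 1 h.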

T2 sequence (P34969 whole entry): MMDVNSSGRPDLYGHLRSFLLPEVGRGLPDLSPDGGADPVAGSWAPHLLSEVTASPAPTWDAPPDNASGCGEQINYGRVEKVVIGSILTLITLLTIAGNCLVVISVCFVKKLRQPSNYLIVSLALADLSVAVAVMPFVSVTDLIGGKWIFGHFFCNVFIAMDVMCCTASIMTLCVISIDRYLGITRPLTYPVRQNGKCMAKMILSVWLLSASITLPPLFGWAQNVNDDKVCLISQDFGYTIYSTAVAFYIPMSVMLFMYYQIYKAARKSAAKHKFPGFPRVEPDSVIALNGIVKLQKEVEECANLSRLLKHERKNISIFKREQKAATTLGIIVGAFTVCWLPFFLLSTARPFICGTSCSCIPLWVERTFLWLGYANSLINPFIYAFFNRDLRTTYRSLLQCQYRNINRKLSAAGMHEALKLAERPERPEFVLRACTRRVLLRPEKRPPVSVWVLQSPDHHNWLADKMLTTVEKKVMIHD

Take `O=c1cc(-c2ccccc2)ncn1CCCCCN1CCN(c2ccccc2)CC1`: the Ki in experiment [1] stood at 0.111 µM; in experiment [2], 0.613 µM.
On to `Clc1cccc(N2CCN(CCCCCOc3cc(-c4ccccc4)ncn3)CC2)c1`, for which the Ki in experiment [1] was 0.0174 µM; in experiment [2] it was 0.0448 µM.
The like results for `Cc1nc2ccccc2c(=O)n1CCCCCN1CCN(c2ccccc2)CC1` were, in that order, 0.0186 µM and 0.0537 µM.
Turning to `CCOc1ccccc1N1CCN(CCCCCOc2cc(-c3ccccc3)ncn2)CC1`, the inhibition in experiment [3] came out at 5.5%; in experiment [4], 6%. Further, the Ki in experiment [1] worked out at 0.00696 µM; in experiment [2], 0.0235 µM.
`Cc1nc(OCCCCCN2CCN(c3ccccc3)CC2)c2ccccc2n1`: the figures for the Ki in experiment [1] and in experiment [2] were 0.0247 µM and 0.276 µM, respectively.
For the compound `Cc1nc2ccccc2c(=O)n1CCCCCN1CCN(c2ccc(Cl)cc2)CC1`, the inhibition constant Ki in experiment [1] turned out to be 0.1 µM; in experiment [2], 0.327 µM.
Turning to `CC1CCN(CC[C@H]2CCCN2S(=O)(=O)c2cccc(O)c2)CC1`, the inhibition in experiment [3] came to 97%.
`O=c1cc(-c2ccccc2)ncn1CCCCCN1CCN(c2cccc(Cl)c2)CC1`: the Ki in experiment [1] is 0.0178 µM; in experiment [2] it was 0.0947 µM.
Regarding `O=c1cc(-c2ccccc2)ncn1CCCCCN1CCN(c2ccc(Cl)cc2)CC1`, the Ki in experiment [1] worked out at 0.167 µM; in experiment [2] it was 1.31 µM.
For the compound `CCOc1ccccc1N1CCN(CCCCCn2c(C)nc3ccccc3c2=O)CC1`, the inhibition amounted to 19.5% in experiment [3] and 18% in experiment [4]. In addition, the Ki came to 0.00299 µM in experiment [1] and 0.00842 µM in experiment [2].
As for `c1ccc(-c2cc(OCCCCCN3CCN(c4ccccc4)CC3)ncn2)cc1`, the Ki in experiment [1] came out at 0.0335 µM; in experiment [2] it was 0.143 µM.
Take `CCOc1ccccc1N1CCN(CCCCCn2cnc(-c3ccccc3)cc2=O)CC1`: the figures for the Ki in experiment [1] and in experiment [2] were 0.0259 µM and 0.0451 µM, respectively.
The matching figures for `Clc1ccc(N2CCN(CCCCCOc3cc(-c4ccccc4)ncn3)CC2)cc1`: 0.0903 µM and 1.38 µM.
The matching figures for `O=c1cc(-c2ccccc2)ncn1CCCCCN1CCN(Cc2ccccc2)CC1`: 0.772 µM and 1.33 µM.
Consider `Cc1nc2ccccc2c(=O)n1CCCCCN1CCN(c2cccc(Cl)c2)CC1`, for which the Ki worked out at 0.00821 µM in experiment [1] and 0.0351 µM in experiment [2].
With `Cc1nc(OCCCCCN2CCN(c3ccc(Cl)cc3)CC2)c2ccccc2n1`, the Ki in experiment [1] was determined as 0.0521 µM; in experiment [2], 0.181 µM.
Take `c1ccc(CN2CCN(CCCCCOc3cc(-c4ccccc4)ncn3)CC2)cc1`: the inhibition constant (Ki) in experiment [1] was determined as 1.03 µM; in experiment [2], 0.99 µM.
